Experimental data collected from several papers.
Medium: plasma

O=C1N(Cc2ccccc2Cl)c2ccccc2C12NN=C(c1ccccc1)S2 (stereo not shown) gave an AUC of 2820 ng·h/mL (Sprague-Dawley rat; oral; 40 mg/kg).
COc1cc2c3c(n(CCCN4CCOCC4)c(=O)c2cc1OC)-c1cc2c(cc1C3=O)OCO2 gave an AUC(0-inf) of 403 ng·h/mL (female Fischer 344 rat; intravenous; 12 mg/m²; single dose).
N#Cc1[nH]nnc1-c1cc(Cl)cc(/C=C/c2cccc(C(F)(F)F)c2)c1 has an AUC of 16700 ng·h/mL (male Sprague-Dawley rat; oral; 10 mg/kg).
With CCc1cc(C(=O)NC)c2nccc(N3CCc4c(cc(Cn5ccnc5)cc4-c4cn(C)nc4C(F)(F)F)C3=O)c2c1 the AUC(0-t) was 37200 ng·h/mL (male Sprague-Dawley rat; oral; 100 mg/kg; single dose).
For Cc1noc(-c2cc3cc(-c4nc(C(=O)NCc5ccncc5)[nH]c4C)ccc3[nH]2)n1, the AUC was 3 µM·h (Sprague-Dawley rat; intravenous; 1 mg/kg).
N#Cc1ccc(Nc2nc(N)cc(Oc3c(F)cc(-c4ccc(C#N)cc4)cc3F)n2)cc1 gave an AUC of 308 ng·h/mL (Sprague-Dawley rat; intravenous; 1 mg/kg).
For CCOC(=O)[C@@]12C[C@@H]1[C@@H](n1ccc3c(NC)nc(C#Cc4ccc(Cl)s4)nc31)[C@H](O)[C@@H]2O, the AUC(0-inf) was 31.1 ng·h/mL (male Sprague-Dawley rat; intravenous; 0.5 mg/kg).
CCNC(=O)c1nc(-c2ccc3[nH]c(-c4nc(C)no4)cc3c2)c(C)[nH]1 gave an AUC of 2.4 µM·h (Sprague-Dawley rat; intravenous; 1 mg/kg).
For N#Cc1[nH]nnc1-c1csc(-c2ccc(Cl)cc2)n1, the AUC was 18300 ng·h/mL (male Sprague-Dawley rat; oral; 10 mg/kg).
With C=CC(=O)N1CC2CC(n3nc(-c4ccc(C(=O)Nc5ccccn5)cc4)c4c(N)ncnc43)CC2C1 (stereo not shown) the AUC(0-t) was 908 ng·h/mL (male Wistar rat; oral; 3 mg/kg).
